Assay results: ChEMBL document CHEMBL1759994, “The discovery and synthesis of potent zwitterionic inhibitors of renin” (Bioorg Med Chem Lett, 2011)
pIC50, pKi: −log10 of the molar value.

Tests used:
Blood [1] = test: Metabolic stability in rhesus monkey whole blood assessed as conversion to (1R,2R)-2-((3-(((3R,4S)-N-cyclopropyl-4-(4-(2-(2,6-dichloro-4-methylphenoxy)ethoxy)phenyl)piperidine-3-carboxamido)methyl)-5-(3-methoxypropyl)phenoxy)methyl)cyclopropanecarboxylic acid after 20 mins; assay type: ADME, tissue-based, Macaca mulatta
[2] = Oral bioavailability in Sprague-Dawley rat at 30 mg/kg as 0.5% methocel suspension; assay type: ADME, organism-based; details: in vivo
[3] = Oral bioavailability in Beagle dog at 3 mg/kg in 0.5% methocel; assay type: ADME, organism-based, Canis lupus familiaris; details: in vivo
[4] = AUC (0 to 24 hrs) in Sprague-Dawley rat at 30 mg/kg, po as 0.5% methocel suspension; assay type: ADME, organism-based; set-up: time < 24 hr, dose 30 mg/kg, route oral; details: plasma
[5] = target: Voltage-gated inwardly rectifying potassium channel KCNH2 (Homo sapiens, UniProt Q12809); test: Binding affinity to human ERG
Cytochrome P450 3A4 [6] = target: T1, Cytochrome P450 3A4 (Homo sapiens, UniProt P08684); test: Inhibition of human CYP3A4 in human liver microsomes assessed as formation of 6beta-hydroxy-testosterone using testosterone as substrate by high throughput mass spectrometry preincubated for 30 mins in presence of NADPH; assay type: ADME, Microsome
Liver [7] = test: Metabolic stability in human liver S9 fraction assessed as conversion to (1R,2R)-2-((3-(((3R,4S)-N-cyclopropyl-4-(4-(2-(2,6-dichloro-4-methylphenoxy)ethoxy)phenyl)piperidine-3-carboxamido)methyl)-5-(3-methoxypropyl)phenoxy)methyl)cyclopropanecarboxylic acid after 20 mins; assay type: ADME, subcellular; details: s9, 20 min
Summary of the method: (§1)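 Prodrugs were incubated for 20 min in rat or human whole blood, or in rat or human liver S9 fraction (n = 2). The read-out was % conversion to the parent carboxylic acid.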

Blood [8] = test: Metabolic stability in Sprague-Dawley rat whole blood assessed as conversion to (1R,2R)-2-((3-(((3R,4S)-N-cyclopropyl-4-(4-(2-(2,6-dichloro-4-methylphenoxy)ethoxy)phenyl)piperidine-3-carboxamido)methyl)-5-(3-methoxypropyl)phenoxy)methyl)cyclopropanecarboxylic acid after 20 mins; assay type: ADME, tissue-based; summary of the method: as §1
Liver [9] = test: Metabolic stability in Sprague-Dawley rat liver S9 fraction assessed as conversion to (1R,2R)-2-((3-(((3R,4S)-N-cyclopropyl-4-(4-(2-(2,6-dichloro-4-methylphenoxy)ethoxy)phenyl)piperidine-3-carboxamido)methyl)-5-(3-methoxypropyl)phenoxy)methyl)cyclopropanecarboxylic acid after 20 mins; assay type: ADME, subcellular; details: s9, 20 min; summary of the method: as §1
[10] = AUC (0 to 24 hrs) in Beagle dog at 3 mg/kg, po in 0.5% methocel; assay type: ADME, organism-based, Canis lupus familiaris; set-up: time < 24 hr, dose 3 mg/kg, route oral; details: plasma
[11] = Metabolic stability in dog whole blood assessed as conversion to (1R,2R)-2-((3-(((3R,4S)-N-cyclopropyl-4-(4-(2-(2,6-dichloro-4-methylphenoxy)ethoxy)phenyl)piperidine-3-carboxamido)methyl)-5-(3-methoxypropyl)phenoxy)methyl)cyclopropanecarboxylic acid after 20 mins; assay type: ADME, tissue-based, Canis lupus familiaris
CYP3A4 = CYP3A4 (Homo sapiens, UniProt P08684); test: Ratio of IC50 for human CYP3A4 in absence of NADPH to IC50 for human CYP3A4 preincubated for 30 mins in presence of NADPH; details: read-out: Ratio IC50
Blood [12] = test: Metabolic stability in human whole blood assessed as conversion to (1R,2R)-2-((3-(((3R,4S)-N-cyclopropyl-4-(4-(2-(2,6-dichloro-4-methylphenoxy)ethoxy)phenyl)piperidine-3-carboxamido)methyl)-5-(3-methoxypropyl)phenoxy)methyl)cyclopropanecarboxylic acid after 20 mins; assay type: ADME, tissue-based; summary of the method: as §1
Renin [13] = target: T2, Renin (Homo sapiens, UniProt P00797); test: Inhibition of human recombinant renin in human citreated-plasma
T2 sequence (P00797 whole entry): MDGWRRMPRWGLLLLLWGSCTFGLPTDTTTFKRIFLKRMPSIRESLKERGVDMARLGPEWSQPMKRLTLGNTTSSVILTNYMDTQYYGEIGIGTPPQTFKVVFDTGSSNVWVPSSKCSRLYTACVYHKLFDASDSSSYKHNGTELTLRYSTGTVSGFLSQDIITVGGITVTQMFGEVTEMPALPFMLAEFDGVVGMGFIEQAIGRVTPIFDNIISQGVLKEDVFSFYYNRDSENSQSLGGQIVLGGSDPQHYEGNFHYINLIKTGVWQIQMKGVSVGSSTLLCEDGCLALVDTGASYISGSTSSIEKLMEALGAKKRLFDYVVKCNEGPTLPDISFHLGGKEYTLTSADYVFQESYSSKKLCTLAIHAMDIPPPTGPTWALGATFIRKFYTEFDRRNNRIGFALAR

Renin [14] = target: T2, Renin; test: Inhibition of human recombinant renin in PBS buffer using tetradecapeptide at pH 7.4
Cytochrome P450 3A4 [15] = target: T1, Cytochrome P450 3A4; test: Inhibition of human CYP3A4 in human liver microsomes assessed as formation of 6beta-hydroxy-testosterone using testosterone as substrate by high throughput mass spectrometry in absence of NADPH; assay type: ADME, Microsome

T1 sequence (P08684 whole entry): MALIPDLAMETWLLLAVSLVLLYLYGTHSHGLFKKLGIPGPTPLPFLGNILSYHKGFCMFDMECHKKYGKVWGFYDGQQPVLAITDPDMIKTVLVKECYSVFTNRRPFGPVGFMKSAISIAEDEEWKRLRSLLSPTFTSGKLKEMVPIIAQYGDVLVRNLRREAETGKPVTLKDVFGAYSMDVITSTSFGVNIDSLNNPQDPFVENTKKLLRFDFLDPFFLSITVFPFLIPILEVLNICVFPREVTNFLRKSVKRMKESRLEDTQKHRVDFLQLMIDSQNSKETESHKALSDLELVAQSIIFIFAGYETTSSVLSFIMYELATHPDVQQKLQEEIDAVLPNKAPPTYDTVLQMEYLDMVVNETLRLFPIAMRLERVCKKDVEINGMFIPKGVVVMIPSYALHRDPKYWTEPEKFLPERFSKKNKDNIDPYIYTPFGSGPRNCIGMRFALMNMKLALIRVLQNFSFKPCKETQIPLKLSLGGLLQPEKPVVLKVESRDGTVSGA
Voltage-gated inwardly rectifying potassium channel KCNH2, sequence (Q12809 whole entry): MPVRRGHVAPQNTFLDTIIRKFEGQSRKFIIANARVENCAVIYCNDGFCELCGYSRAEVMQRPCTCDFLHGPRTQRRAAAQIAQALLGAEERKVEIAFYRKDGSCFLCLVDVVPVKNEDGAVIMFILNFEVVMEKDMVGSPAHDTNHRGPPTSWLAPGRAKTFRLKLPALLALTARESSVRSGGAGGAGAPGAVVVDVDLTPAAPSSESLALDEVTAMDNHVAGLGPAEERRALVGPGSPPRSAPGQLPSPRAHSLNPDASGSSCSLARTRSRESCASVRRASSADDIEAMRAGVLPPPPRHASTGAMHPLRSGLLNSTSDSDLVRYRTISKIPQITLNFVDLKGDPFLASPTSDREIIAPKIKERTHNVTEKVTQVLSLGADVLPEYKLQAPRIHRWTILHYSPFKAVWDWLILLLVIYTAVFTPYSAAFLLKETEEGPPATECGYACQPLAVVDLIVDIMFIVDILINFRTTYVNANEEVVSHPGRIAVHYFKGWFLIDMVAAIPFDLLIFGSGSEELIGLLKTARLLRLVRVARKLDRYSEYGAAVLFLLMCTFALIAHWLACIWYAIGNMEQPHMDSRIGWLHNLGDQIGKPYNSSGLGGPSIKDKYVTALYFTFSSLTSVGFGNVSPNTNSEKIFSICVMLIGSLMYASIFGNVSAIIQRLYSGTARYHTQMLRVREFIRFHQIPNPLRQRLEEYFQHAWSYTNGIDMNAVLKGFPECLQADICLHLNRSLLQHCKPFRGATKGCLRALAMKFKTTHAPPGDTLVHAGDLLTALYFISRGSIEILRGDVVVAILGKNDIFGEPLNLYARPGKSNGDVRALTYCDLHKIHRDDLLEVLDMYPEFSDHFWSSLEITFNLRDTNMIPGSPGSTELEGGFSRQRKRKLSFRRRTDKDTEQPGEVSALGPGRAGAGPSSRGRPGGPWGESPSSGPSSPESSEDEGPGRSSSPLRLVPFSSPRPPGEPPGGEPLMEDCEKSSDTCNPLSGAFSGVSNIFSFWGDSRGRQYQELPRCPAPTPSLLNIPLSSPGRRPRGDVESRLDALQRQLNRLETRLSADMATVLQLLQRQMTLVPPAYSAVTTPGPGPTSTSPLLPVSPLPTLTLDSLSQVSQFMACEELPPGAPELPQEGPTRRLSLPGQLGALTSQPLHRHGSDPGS
CYP3A4, sequence (P08684 whole entry): as the sequence (P08684 whole entry) above

With `CCOC(=O)[C@H]1C[C@@H]1COc1cc(CCCOC)cc(CN(C(=O)[C@H]2CNCC[C@@H]2c2ccc(OCCOc3c(Cl)cc(C)cc3Cl)cc2)C2CC2)c1` the Activity (Blood [1]) was 15%, the bioavailability [2] was 52% and the bioavailability [3] was 6%. It also gave an AUC(0-t) at 24 h [4] of 5700 nM·h, a pKi [5] of 7.10 and a pIC50 (Cytochrome P450 3A4 [6]) of 5.85. It also gave an Activity (Liver [7]) of 56%, an Activity (Blood [8]) of 99% and an Activity (Liver [9]) of 60%. For the same compound, the AUC(0-t) at 24 h [10] was 10 nM·h, the Activity [11] was 2% and the IC50 shift (CYP3A4) was 14. For the same compound, the Activity (Blood [12]) was 3%, the pIC50 (Renin [13]) was 7.96 and the pIC50 (Renin [14]) was 10.19. The pIC50 (Cytochrome P450 3A4 [15]) was 4.71.
